Assay: Toxicity liver stage against HepG2, at 10uM
Type: cell-based
Set-up: test concentration 10 uM, cell line HepG2-A16-CD81EGFP
Details: human, HepG2-A16-CD81EGFP cells; read-out: INHIBITION
How it was run: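 Uninfected HepG2-A16-CD81EGFP cells, 3 × 10^3 per well, 1536-well, plated on prespotted compound at 10 μM final, parasite-free screening media added to match infected plates; puromycin 10 μM positive, DMSO 0.5% negative; run in parallel with 48 h PbLuc assay at 37 °C, 5% CO2; viability by CellTiter-Glo luminescence, normalized to controls.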

| SMILES | cytotoxicity at 10 µM [%] |
| --- | --- |
| Cc1ccn(CCC(=O)NCCc2ccco2)n1 | -4.81 |
| O=C1COc2ccc(S(=O)(=O)NCCC3=CCCCC3)cc2N1 | 5.42 |
| Cc1cccc(NC(=O)Nc2c[nH]c(=O)[nH]c2=O)c1C | 8.2 |
| Cc1ccc2c(c1)C(=O)CC1(CCN(Cc3ccccc3)CC1)O2 | 2.81 |
| COc1ccc2c(c1)[nH]c1c(N(C)CC3OCCO3)ncnc12 | 18.2 |
| COc1ccc(N2CCN(C(=O)c3cc(=O)c(OC)c[nH]3)CC2)cc1 | -0.244 |
| O=C(Cc1cccc(F)c1)N1CCc2ncnc(N3CCCC3)c2CC1 | -4.9 |
| CN1CC[C@]2(CN(C(=O)c3ccc[nH]3)C[C@H]2c2ccccc2)C1=O | 11.6 |
| CN(C)c1ncnc2c1CCN(c1cccc(F)c1)CC2 | 18.5 |
| CCOCc1ncn2c1CN(S(=O)(=O)c1cccc(C)c1)CC2 | -1.33 |
| CCc1c(C)n(C)c2nc3ccccc3n2c1=O | 5.94 |
| O=C(Cn1cc(-c2ccccc2)ncc1=O)Nc1nccs1 | -4.83 |
| Cc1ccc2nc(C3CCN(CCO)CC3)nn2c1 | -1.23 |
| O=C(NCC1OCCc2cn(CC3CC3)nc21)c1ccsc1 (configuration not stated) | 6.69 |
| CCn1ccc(-c2nnc(SCC(=O)NCC(C)C)n2CC)n1 | 5.44 |
| O=C(NCc1ccccc1Cl)c1[nH]nc2c1CS(=O)(=O)CC2 | -0.908 |
| COc1ccc(Nc2nc3c(C)nn(C)c3c(=O)n2C)c(OC)c1 | -6.89 |
| O=C(CN1CCC2(CC1)NC(=O)c1cc(Br)ccc1N2)NC1CC1 | 4.79 |
| CN(C)C(=O)Cn1c(C2CC2)c(CN2CCOCC2)c2cccnc21 | -3.99 |
| Cc1cnc(CC2COCCN(C(=O)c3cncnc3)C2)cn1 (configuration not stated) | 0.187 |
| NC(=O)c1ccccc1Oc1cccc(C2CCCNC2)n1 (configuration not stated) | 5.19 |
| O=C(C1CCC1)N1CCCC(c2ccnc(Nc3cnccn3)n2)C1 (configuration not stated) | -22.7 |
| O=C(c1cscn1)N1CCC(Cc2cnc3[nH]ccc3c2)C1 (configuration not stated) | -26.5 |

| SMILES | cytotoxicity at 10 µM [%] |
| --- | --- |
| CN1CC(=O)N(C2CCNC2)Cc2c(NC3CCCC3)ncnc21 (configuration not stated) | 9.46 |
| Cc1ccc(C(=O)NCCS(=O)(=O)Cc2ccccc2)c(C)c1 | -5.09 |
| O=C(NC1CCc2nccn2C1)c1ccc(OCC2CC2)nc1 (configuration not stated) | 4.36 |
| C1CCN(CCN2CCCCC2C2OCCO2)CC1 (configuration not stated) | 3.19 |
| O=C(CCOCc1ccccc1)NS(=O)(=O)N1CCOc2ccccc21 | 9.15 |
| CC(C)CNC(=O)c1ccc(NC(=O)NC(C)c2ccccn2)cc1 (configuration not stated) | 5.26 |
| CCCNC(=O)c1ccc(NC(=O)NC(C)c2ccccn2)cc1 (configuration not stated) | 9.15 |
| CCc1cccnc1NCc1cnc(N2CCOCC2)nc1 | 1.03 |
| NC(=O)CC1CCCN(c2cncc(SCc3ccccc3)n2)C1 (configuration not stated) | 11 |
| CN(C)C(=O)Cn1cnc2c(Br)cccc2c1=O | -8.97 |
| CCOC(=O)c1ccc(CNC(=O)c2ccc(Cl)cn2)o1 | 6.72 |
| O=C(NCC1CC(=O)N(CCc2ccccc2)C1)c1c(F)cccc1F (configuration not stated) | 9.52 |
| CCCn1cc(NC(=O)c2ccc(NC(=O)NC3CC3)cc2)ccc1=O | 1.93 |
| O=C(NCCN1CCOCC1)c1ccc(-c2ccccc2)[nH]c1=O | 1.58 |
| Cc1ccc(C(=O)NCCN2CCOCC2)c(=O)[nH]1 | -8.44 |
| CC(C)(O)CSCCNCc1ccc(Cl)c2cccnc12 | -8.87 |
| CCOCC(=O)Nc1cccc(Oc2ccccn2)c1 | -2.41 |
| CS(=O)(=O)CCOCCNc1ccc(C(F)(F)F)cc1C#N | 2.31 |
| COc1cc(C(C)=O)ccc1SCC(=O)Nc1cc(C)n[nH]1 | 9.83 |
| CC(C)OCCSCc1nnc(-c2cccc(F)c2)o1 | 9.45 |
| CCOC(C)c1nc(Cn2cc(-n3cccc3)cn2)cs1 (configuration not stated) | 3.81 |
| Cc1ncsc1CN(C)C(=O)C(CC(C)C)N1CCCCC1=O (configuration not stated) | 3.28 |
| CS(=O)(=O)NC(=O)CCc1cccc(OC2CCCC2)c1 | -5.01 |

| SMILES | cytotoxicity at 10 µM [%] |
| --- | --- |
| COc1ccccc1S(=O)(=O)Nc1cnc(O)cc1C | -13.2 |
| COc1ccc(C(=O)NCCCC2(C3OCCO3)CCOCC2)cc1 | 3.05 |
| COc1ccccc1CNC(C)c1cnc2cc(C)nn2c1C (configuration not stated) | 8.32 |
| Cc1cc(C(=O)N2CCCC2)ccc1NCCOCC(F)(F)F | 0.608 |
| CN1CCN(Cc2cccc(NCc3ncc[nH]3)c2)CC1 | -6.44 |
| COCc1nc2n(n1)CCCC2Nc1nc(C2CC2)ns1 (configuration not stated) | 17 |
| Cc1ccc(C(O)CNC(=O)NCc2nc(C)cs2)cc1 (configuration not stated) | -13.3 |
| Cn1cc(CC2CCN(C(=O)NCCc3cccc(O)c3)C2)cn1 (configuration not stated) | 1.05 |
| O=C([C@H]1CC[C@@H]2[C@@H](CCN2c2ncccn2)O1)N1CCCCO1 | 6.46 |
| O=C(Cc1ccc(F)cc1)N1CCn2cc(Cn3cncn3)nc2C1 | -74 |
| CC(=O)NCC(=O)N1CCN(Cc2cccnc2)c2ncccc2C1 | -114 |
| COc1cc2nc(NCCN3CCNC3=O)cc(C)c2cc1OC | -0.454 |
| CC1(c2ccccc2)CCC(=O)N(CC2(N3CCOCC3)CCCC2)C1 (configuration not stated) | 8.8 |
| COCC1CCN(Cc2cc(O)c3c(C)ccc(C)c3n2)CC1 | -6.09 |
| Clc1cccc2c3c([nH]c12)CCN(Cc1cc2n(n1)CCNC2)C3 | -0.735 |
| Cc1nnc(SCCNC(=O)c2cc(S(N)(=O)=O)ccc2F)s1 | -1.4 |
| CCN(Cc1ccc2cccc(O)c2n1)CC1CCCO1 (configuration not stated) | -4.02 |
| CC(C)Cc1nc(CN2CCC3(CCCO3)CCC2=O)no1 (configuration not stated) | 1.95 |
| Cc1cnc(NC(=O)c2cccc(CN(C)Cc3snnc3C)c2)s1 | 16.3 |
| Cc1cccc(-c2cc(-c3c(C)nn(CCO)c3C)c(C#N)c(N)n2)c1 | 20.2 |
| COCC(=O)N1CCN(S(=O)(=O)c2cccs2)[C@H]2CS(=O)(=O)C[C@H]21 | 1.44 |
| CC(C)=CCN1CCNC(=O)C1CC(=O)N1CCc2sccc2C1 (configuration not stated) | 0.429 |
| CC(C)c1cc(NCC(O)c2ccccn2)n2nccc2n1 (configuration not stated) | 13 |

| SMILES | cytotoxicity at 10 µM [%] |
| --- | --- |
| Cc1ccc(C(N)=O)c(N2C[C@H]3OC(=O)N(C4CCCC4)[C@H]3C2)n1 | 5.54 |
| COCC(=O)N1CCCC(C(=O)N(C)CCn2ccnc2C)C1 (configuration not stated) | 0.707 |
| CCn1cc(CN(C)C(=O)C(c2ccccc2C)N(C)C)cn1 (configuration not stated) | 0.0381 |
| O=C1CCCN1CCCNCc1cc(O)c2cccc(Cl)c2n1 | 4.05 |
| O=C(c1ccc2c(c1)CCO2)N1CCN(c2ccc(Cl)cn2)CC1 | 9.56 |
| CSCC[C@H](N)C(=O)N1CC(Oc2ccccc2C)C1 | 0.897 |
| COc1cccc(-c2cc(C(=O)NCCn3nc(C)nc3C)[nH]n2)c1 | -2.77 |
| C[C@@H]1CN(CCC(=O)N(C)Cc2ccccc2)CC[C@@]1(O)C1CCC1 | 2.89 |
| CS(=O)(=O)CCN1CCC2(CCCN(C3CCOCC3)C2=O)C1 (configuration not stated) | -5.65 |
| COc1ncc(-c2nccn2CCN(C)C)cn1 | -17.4 |
| CC(=O)NC(C)CC(=O)NCc1cccnc1Oc1ccccc1C (configuration not stated) | 11.4 |
| COc1cccc(N2CCN(C(=O)C(O)c3cccc(Cl)c3)CC2=O)c1 (configuration not stated) | -11.2 |
| COCCCC1CCCN(C(=O)CCc2cc(O)no2)C1 (configuration not stated) | 8.41 |
| COCCN1CCC(NCc2cc(F)ccc2F)C1 (configuration not stated) | -21.9 |
| COc1ccccc1CC(=O)NS(=O)(=O)c1ccc(NC(C)=O)cc1 | -2.18 |
| CCCC(=O)NC(C(=O)OC)c1cc(F)ccc1F (configuration not stated) | 8.55 |
| CC(=O)N(Cc1ncc(C(C)C)o1)C1CCN(CCn2cncn2)C1 (configuration not stated) | -11.3 |
| CN1CCCN(C(=O)NCc2cc(Br)cs2)CC1 | -16.7 |
| Cc1ncc(C(=O)NCCNC(=O)Cc2cccc(F)c2)s1 | -4.53 |
| Cc1nc(CN2CCCC(N(C)CCOCC(F)(F)F)C2)no1 (configuration not stated) | -4.92 |
| O=C(Nc1cnn(CCN2CCOCC2)c1)c1ccccc1Cl | -5.81 |
| CC(Cn1ccnc1)NC(=O)N1CCN(Cc2ccco2)CC1 (configuration not stated) | -2.07 |
| CC(C)OCCN1CCC(C(=O)c2cc(F)ccc2F)CC1 | -8.63 |

| SMILES | cytotoxicity at 10 µM [%] |
| --- | --- |
| CCc1nc2n(n1)CC(NCC(=O)Nc1oc(C)c(C)c1C#N)CC2 (configuration not stated) | -8.84 |
| CCOc1ccnc(N2CCN(C(=O)c3ccoc3C)CC2)n1 | -0.463 |
| Cc1ccc(-c2nc(CN3CCOC(Cn4cccn4)C3)no2)cc1 (configuration not stated) | -8.93 |
| CCc1nc(CN(C(C)=O)C2CCN(Cc3csc(C)n3)C2)no1 (configuration not stated) | -12.8 |
| COc1ncccc1CNC(=O)NCc1ccco1 | -12.8 |
| CC(C)C(=O)NC1CCCN(C(=O)c2cc3ccccc3cc2O)C1 (configuration not stated) | -4.14 |
| CC(O)(CN1CCN(CCO)CC1)c1cccc(C(F)(F)F)c1 (configuration not stated) | -17.5 |
| Cn1ccnc1CN1CCCC1Cn1cccn1 (configuration not stated) | -13.8 |
| Cc1cnn(CC2CCCN2C(=O)CCc2ccncc2)c1 (configuration not stated) | -10.6 |
| N#Cc1ccsc1C(=O)N1CCCN(Cc2cscn2)CC1 | 3.48 |
| CNc1cc2c(nn1)CCN(C(=O)c1cccc3c1OCO3)C2 | -10.6 |
| CC(C)c1ncc2c(n1)CN(Cc1cccc(OCC(N)=O)c1)CC2 | -7.44 |
| COc1ccc(C(=O)N2CCC(Nc3cccnn3)CC2)c(OC)c1 | 4.67 |
| CCNC(c1ccc(OC)cc1)c1cccnc1 (configuration not stated) | -3.54 |
| COc1ccc(CNCc2c(C)nn(C)c2N2CCOCC2)cc1 | -1.32 |
| CN(C)C(=O)N1CCC2(CC1)NC(=O)c1ccccc12 | -10.1 |
| Cc1nc(COC[C@]23COC[C@H]2CN(Cc2ccoc2)C3)cs1 | -19.2 |
| N#Cc1ccc(C(=O)N2CC[C@H]3[C@H]2CCN3CC2CCOCC2)cc1 | -5.19 |
| Fc1cnc(N2CCO[C@H]3CN(CC4CCCC4)C[C@H]32)nc1 | -9.39 |
| Cc1cc(N2CCN(C(=O)[C@@H]3C[C@H]4C=C[C@@H]3C4)CC2)nc2ccccc12 | -5.71 |
